According to article PMC3159820 (Journal of immunology (Baltimore, Md. : 1950), 2011):

Tested on: T cell hybridoma HH8
Assay: Activation of T cell hybridoma HH8 by PT-gluten
Format: cell-based, mouse
Conditions: HH8 and DB4, in words
Method in brief: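 Irradiated (8,000 rads) T2DM cells (100,000) retrovirally expressing DQ2 WT or mutant co-cultured 16-24 h with HH8 hybridoma (100,000) and titrated PT-gluten (0.06-3 μg/μl); supernatant IL-2 by mouse IL-2 ELISA. PT-gluten: gluten digested with pepsin (pH 2.0), then trypsin/chymotrypsin (pH 6), 37°C; heat-inactivated; dialysed high-molecular-weight fraction deamidated with guinea pig transglutaminase (100 ug/ml, 1mM CaCl2, 37°C, 2h).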

| Sequence | effect of DM on presentation of the epitope |
| --- | --- |
| PQPELPYPQPQL [α-II-gliadin 62-70] | DM-suppressed epitope |
| QLQPFPQPELPYPQPQS [α-gliadin 57-73 Q65E] | suppressed by DM in endocytic compartments |
